Source: article PMC7274092 (Nature biomedical engineering, 2020)

Legend:
liver and kidney = test: Biocompatibility of CB[7]-PEG in healthy rats; format: in vivo, Sprague Dawley rats; conditions: s.c. 0.2 mg/kg once daily for six weeks, n=4
Summary of the method: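 Healthy 10-week-old Sprague Dawley rats (n=4) received CB[7]-PEG at 0.2 mg/kg s.c. in PBS (pH 7.4) once daily for six weeks. […] Blood chemistry was run on an automated analyzer from samples taken on days 14, 28 and 42. At endpoint, liver and kidney were collected for single-blinded histopathology.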

[1] = insulin hexamer, for comparison; cited from earlier work
[2] = Diffusion-ordered NMR spectroscopy; format: physicochemical; conditions: approximated from DOSY diffusion rate by the Stokes-Einstein relationship

| Compound | hydrodynamic radius (Rh) [2] [nm] | also measured |
| --- | --- | --- |
| cucurbit[7]uril-conjugated polyethylene glycol [CB[7]-PEG] |  | blood chemistry and liver/kidney histopathology vs untreated controls (liver and kidney): No differences |
| insulin hexamer: hexameric association state of insulin |  | hydrodynamic radius [1]: approximately 2.8 nm |
| insulin aspart | ~2.2 |  |
| CC[C@H](C)[C@H](NC(=O)[C@@H]1CCCN1C(=O)CNC(=O)[C@H](Cc1ccccc1)NC(=O)[C@H](CC(N)=O)NC(=O)[C@H](CC(N)=O)NC(=O)[C@H](CO)NC(=O)[C@H](CO)NC(=O)[C@H](Cc1c[nH]cn1)NC(=O)[C@@H](NC(=O)[C@H](CC(C)C)NC(=O)[C@H](Cc1ccccc1)NC(=O)[C@H](CC(N)=O)NC(=O)[C@H](C)NC(=O)[C@H](CC(C)C)NC(=O)[C@H](CCCNC(=N)N)NC(=O)[C@H](CCC(N)=O)NC(=O)[C@@H](NC(=O)[C@H](C)NC(=O)[C@@H]1CSSC[C@H](NC(=O)[C@@H](N)CCCCN)C(=O)N[C@@H](CC(N)=O)C(=O)N[C@@H]([C@@H](C)O)C(=O)N[C@@H](C)C(=O)N[C@@H]([C@@H](C)O)C(=O)N1)[C@@H](C)O)C(C)C)C(=O)N[C@@H](CC(C)C)C(=O)N1CCC[C@H]1C(=O)N1CCC[C@H]1C(=O)N[C@H](C(=O)N[C@@H](CC(N)=O)C(=O)N[C@H](C(=O)NCC(=O)N[C@@H](CO)C(=O)N[C@@H](CC(N)=O)C(=O)N[C@H](C(=O)N[C@@H](Cc1ccc(O)cc1)C(N)=O)[C@@H](C)O)C(C)C)[C@@H](C)O [pramlintide] | 1.2 |  |
